Assay results published in ChEMBL document CHEMBL3994569, “Synthesis, anti-varicella-zoster virus and anti-cytomegalovirus activity of quinazoline-2,4-diones containing isoxazolidine and phosphonate substructures” (Eur J Med Chem, 2017).

What was measured:
HeLa = assay: Anti-proliferative activity against human HeLa cells measured after 4 days by coulter counter method; format: ADME, cell-based
Summary of the method: (§1)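 Cells at 300,000–500,000 cells/mL, combined 1:1 by volume with compound dilutions, incubated at 37 °C: L1210 for two days, CEM for three days, HeLa for four days. Cells counted by Coulter counter.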

HMEC-1 = assay: Anti-proliferative activity against HMEC1 cells by coulter counter method; format: ADME, cell-based, Homo sapiens
Summary of the method: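 HMEC-1 cells at 300,000–500,000 cells/mL, mixed 1:1 by volume with serial dilutions of test compound, incubated at 37 °C. Cell number counted by Coulter counter.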

Human alphaherpesvirus 3 [1] = assay: Potency index, ratio of acyclovir EC50 to compound EC50 for thymidine kinase deficient Varicella-Zoster virus 07-1 infected in HEL cells assessed as reduction in virus plaque formation; format: functional
CCRF-CEM = assay: Anti-proliferative activity against human CEM cells measured after 72 hrs by coulter counter method; format: ADME, cell-based; summary of the method: as §1
HEL [2] = assay: (§2) Cytotoxicity against HEL cells infected with Varicella-Zoster virus assessed as growth inhibition; format: cell-based; details: human, hel
[3] = (§3) Cytotoxicity against HEL cells infected with Cytomegalovirus assessed as alteration in cell morphology by microscopic method; format: cell-based; details: human, HEL cells infected with Cytomegalovirus
Summary of the method: (§4)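 In the HEL cultures used for the antiviral assays, cell morphology was examined microscopically across varying compound concentrations. MCC is the minimum concentration causing a microscopically detectable alteration of cell morphology.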

[4] = (§5) Cytotoxicity against HEL cells infected with Varicella-Zoster virus assessed as alteration in cell morphology by microscopic method; format: cell-based; details: human, HEL cells infected with Varicella-Zoster virus; summary of the method: as §4
L1210 = assay: Anti-proliferative activity against mouse L1210 cells measured after 48 hrs by coulter counter method; format: ADME, cell-based; details: Mus musculus, L1210, 48 h; summary of the method: as §1
HEL [5] = assay: Cytotoxicity against HEL cells infected with Cytomegalovirus assessed as growth inhibition; format: cell-based; details: human
Cytomegalovirus [6] = assay: Antiviral activity against Cytomegalovirus AD169 infected in HEL cells assessed as reduction in virus plaque formation; format: functional, cell-based
Summary of the method: (§6)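 Confluent HEL fibroblast cultures infected with 100 PFU of HCMV and kept with varying compound concentrations. Plaques scored once plaque formation was complete in untreated infected controls.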

Human alphaherpesvirus 3 [7] = assay: Antiviral activity against thymidine kinase expressing Varicella-Zoster virus OKA infected in HEL cells assessed as reduction in virus plaque formation; format: functional, cell-based, strain Oka vaccine
Summary of the method: (§7)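 Confluent HEL fibroblast cultures were infected with VZV at an input of 100 PFU and incubated with varying compound concentrations. Plaques were counted once plaque formation was complete in untreated infected controls.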

Cytomegalovirus [8] = assay: Antiviral activity against Cytomegalovirus Davis infected in HEL cells assessed as reduction in virus plaque formation; format: functional, cell-based; summary of the method: as §6
Human alphaherpesvirus 3 [9] = assay: Antiviral activity against thymidine kinase deficient Varicella-Zoster virus 07-1 infected in HEL cells assessed as reduction in virus plaque formation; format: functional, cell-based; summary of the method: as §7
[10] = as §2; format: cell-based; details: human, HEL cells infected with Varicella-Zoster virus
HEL [11] = assay: as §3; format: cell-based; details: human, hel; summary of the method: as §4
HEL [12] = assay: as §5; format: cell-based; details: human, hel; summary of the method: as §4
[13] = Cytotoxicity against virus infected HEL cells assessed as alteration in cell morphology by microscopic method; format: cell-based; details: human; summary of the method: as §4
Human alphaherpesvirus 1 [14] = assay: Antiviral activity against thymidine kinase-deficient acyclovir-resistant Herpes simplex virus 1 KOS infected in HEL cells assessed as reduction in virus-induced cytopathogenicity; format: functional, cell-based; details: Human alphaherpesvirus 1, KOS
Summary of the method: (§8)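 Confluent HEL fibroblast monolayers were infected with 100 CCID50 of virus and incubated with varying concentrations of compound. Cytopathicity was scored once it was complete in untreated infected controls.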

Human alphaherpesvirus 2 = assay: Antiviral activity against Herpes simplex virus 2 G infected in HEL cells assessed as reduction in virus-induced cytopathogenicity; format: functional, cell-based; details: Human alphaherpesvirus 2, strain G
Human adenovirus 2 = assay: Antiviral activity against Human adenovirus 2 infected in HEL cells assessed as reduction in virus-induced cytopathogenicity; format: functional, cell-based; details: Human mastadenovirus C; summary of the method: as §8
Human alphaherpesvirus 1 [15] = assay: Antiviral activity against Herpes simplex virus 1 KOS infected in HEL cells assessed as reduction in virus-induced cytopathogenicity; format: functional, cell-based; details: Human alphaherpesvirus 1, KOS; summary of the method: as §8
[16] = Human betaherpesvirus 5, AD169, HEL
[17] = Human betaherpesvirus 5, Davis, HEL
[18] = Human alphaherpesvirus 3, 07-1, HEL

| Structure (SMILES) | IC50 (HMEC-1; Homo sapiens, HMEC-1) | Ratio EC50 (Human alphaherpesvirus 3 [1]) | IC50 (CCRF-CEM; Homo sapiens, CCRF-CEM, 72 h) | CC50 (HEL [2]) | MCC [3] | MCC [4] | IC50 (L1210) | CC50 (HEL [5]) | EC50 (Cytomegalovirus [6]; [16]) | EC50 (Cytomegalovirus [8]; [17]) | EC50 (Human alphaherpesvirus 3 [9]; [18]) | IC50 (HeLa; hela) | EC50 (Cytomegalovirus [6]) | EC50 (Human alphaherpesvirus 3 [7]) | EC50 (Cytomegalovirus [8]) | other results |
| --- | --- | --- | --- | --- | --- | --- | --- | --- | --- | --- | --- | --- | --- | --- | --- | --- |
| CCOP(=O)(OCC)C1CC(Cn2c(=O)n(Cc3ccccc3F)c(=O)c3ccccc32)ON1Cc1ccccc1 (stereo unspecified) | 23 µM | 10 - 14 | 20 µM | 11.8 µM | 100 µM | 100 µM | 17 µM | 11.8 µM | 8.94 µM | ≥ 6.5 µM | 5.1 µM | – | – | – | – | IC50 (HeLa; Homo sapiens, HeLa, 96 h): 17 µM; EC50 (Human alphaherpesvirus 3 [7]; Human alphaherpesvirus 3, strain Oka vaccine, HEL): 4.7 µM |
| CCOP(=O)(OCC)C1CC(Cn2c(=O)n(Cc3ccccc3)c(=O)c3ccccc32)ON1Cc1ccccc1 (mixture of isomers; cis) | 28 µM | – | 10 µM | – | 100 µM | 100 µM | 18 µM | 9 µM | – | – | 13.2 µM | 33 µM | ≥ 3 µM | 7.3 µM | 6.5 µM | CC50 [10]: 9 µM |
| CCOP(=O)(OCC)C1CC(Cn2c(=O)n(Cc3ccc(F)cc3)c(=O)c3ccccc32)ON1Cc1ccccc1 (mixture of isomers; trans) | – | 10 - 14 | – | 6.6 µM | – | – | – | 6.6 µM | – | – | – | 18 µM | ≥ 6.5 µM | 3 µM | 8.94 µM | IC50 (HMEC-1; hmec-1): 26 µM; IC50 (CCRF-CEM; ccrf-cem): 13 µM; MCC (HEL [11]): 100 µM; MCC (HEL [12]): 100 µM; EC50 (Human alphaherpesvirus 3 [9]): 3.6 µM |
| Nc1ccn(C[C@@H](CO)OCP(=O)(O)O)c(=O)n1 [CIDOFOVIR] | – | – | – | – | > 300 µM | – | – | > 300 µM | 1.44 µM | 0.81 µM | – | – | – | – | – | MCC [13]: > 250 µM; EC50 (Human alphaherpesvirus 1 [14]): 3.8 µM; EC50 (Human alphaherpesvirus 2): 2 µM; EC50 (Human adenovirus 2): 10 µM; EC50 (Human alphaherpesvirus 1 [15]): 2 µM |
